PMC5456262 (Biochemistry, 2017)
“And” between values parts separate entries of the source, which are not always exact repeats. Equal values may be shown once.

Legend:
H35C LacY = H35C LacY (Escherichia coli, UniProt P02920, H35C); test: NPG binding to control single-Cys mutant H35C, stopped-flow; settings: Figure S3
N245C LacY = N245C LacY (Escherichia coli, UniProt P02920, N245C); test: NPG binding to control single-Cys mutant N245C, stopped-flow; settings: Figure S3
[1] = target: LacY mutant 32C/245C (I32C/N245C) (Escherichia coli, UniProt P02920, I32C/N245C); test: biochemical; type: binding
LacY mutant 32C/245C (I32C/N245C), sequence (P02920 whole entry I32C/N245C): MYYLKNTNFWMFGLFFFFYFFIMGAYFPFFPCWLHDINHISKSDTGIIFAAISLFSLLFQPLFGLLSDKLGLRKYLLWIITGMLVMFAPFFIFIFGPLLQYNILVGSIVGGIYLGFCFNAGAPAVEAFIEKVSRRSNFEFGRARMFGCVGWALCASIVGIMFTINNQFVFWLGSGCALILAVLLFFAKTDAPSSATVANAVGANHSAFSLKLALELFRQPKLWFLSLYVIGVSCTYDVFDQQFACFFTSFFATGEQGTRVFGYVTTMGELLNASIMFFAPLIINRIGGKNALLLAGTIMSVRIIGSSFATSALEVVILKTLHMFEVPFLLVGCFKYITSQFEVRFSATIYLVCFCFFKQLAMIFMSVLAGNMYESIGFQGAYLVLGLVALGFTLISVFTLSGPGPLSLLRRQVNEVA

I32C LacY = I32C LacY (Escherichia coli, UniProt P02920, I32C); test: NPG binding to control single-Cys mutant I32C, stopped-flow; settings: Figure S3
I32C LacY, sequence (P02920 whole entry I32C): as the sequence (P02920 whole entry I32C/N245C) above, with C245N counted along it

[2] = target: mutant 32C/245C LacY–Nb9065 complex in PL (Escherichia coli, UniProt P02920, I32C/N245C); type: binding
mutant 32C/245C LacY–Nb9065 complex in PL, sequence (P02920 whole entry I32C/N245C, one chain of several): as the sequence (P02920 whole entry I32C/N245C) above

WT LacY in PL = settings: cited from earlier work
[3] = target: LacY mutant 35C/245C (H35C/N245C) (Escherichia coli, UniProt P02920, H35C/N245C); test: NPG binding to mutant 35C/245C solubilized in DDM, stopped-flow Trp151→NPG FRET
LacY mutant 35C/245C (H35C/N245C), sequence (P02920 whole entry H35C/N245C): as the sequence (P02920 whole entry I32C/N245C) above, with C32I, H35C counted along it

[4] = target: LacY control mutants I32C, H35C, or N245C; test: Galactoside; type: binding, Escherichia coli; settings: range over three control mutants, presence or absence of Cu^2+
In short: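 Purified LacY single-Cys mutants were pretreated with CuSO4 (oxidizing) or 10 mM TCEP (reducing) for 10 min at room temperature, with stopped-flow final TCEP at 2 mM. Buffer was 50 mM NaPi pH 7.5, with 0.02% DDM for detergent-solubilized protein. Protein was preincubated 5 min with NPG at varied concentrations, then mixed by stopped-flow with 15 mM TDG. Trp151→NPG FRET was read at ex 295/em 340 nm, and single-exponential fits gave koff.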

[5] = target: LacY mutant 32C/245C (I32C/N245C) reconstituted into PL (Escherichia coli, UniProt P02920, I32C/N245C); test: biochemical; type: binding
LacY mutant 32C/245C (I32C/N245C) reconstituted into PL, sequence (P02920 whole entry I32C/N245C): as the sequence (P02920 whole entry I32C/N245C) above

[6] = DDM, Cu^2+, directly measured NPG binding rates
[7] = Kd^app calculated = Kd(1 + kr/kf), DDM, cross-linked with Cu^2+
[8] = read-out: kon from two-step conformational selection fit

H35C LacY, sequence (P02920 whole entry H35C): as the sequence (P02920 whole entry I32C/N245C) above, with C32I, H35C, C245N counted along it
N245C LacY, sequence (P02920 whole entry N245C): as the sequence (P02920 whole entry I32C/N245C) above, with C32I counted along it

Structure (SMILES): O=[N+]([O-])c1ccc(O[C@H]2O[C@H](CO)[C@H](O)[C@H](O)[C@H]2O)cc1 [NPG, 4-nitrophenyl α-D-galactopyranoside]
- kobs (sugar binding rate measured directly) (H35C LacY): 33 s⁻¹
- kobs (sugar binding rate measured directly) (N245C LacY): 26 s⁻¹
- kobs limit at high sugar concentrations [1, 6]: 40 to 50 s⁻¹
- koff (rate of NPG displacement by excess TDG) ([1]; DDM, cross-linked in the presence of Cu^2+): 9.1 ± 0.9 s⁻¹
- Kd [1, 7]: 68 µM
- kon [1, 8]: 640000 ± 120000 M⁻¹ s⁻¹
- kobs (sugar binding rate measured directly) (I32C LacY): 20 s⁻¹
- Kd [2]: 6 ± 2 µM
- kon ([2]; read-out: kon from concentration dependence of binding rates measured directly): 3.7e+06 ± 200000 M⁻¹ s⁻¹
- Kd (WT LacY in PL; WT LacY in PL): 11 µM
- koff (WT LacY in PL; WT LacY in PL): 111 s⁻¹
- kon estimated from displacement experiments (WT LacY in PL; WT LacY reconstituted into PL): 1e+07 M⁻¹ s⁻¹
- kobs (sugar binding rate, independent of sugar concentration) (WT LacY in PL; reconstituted WT LacY): 21 s⁻¹
- kobs limit at high sugar concentrations [3, 6]: 40 to 50 s⁻¹
- Kd [3, 7]: 91 µM
- kon [3, 8]: 700000 ± 160000 M⁻¹ s⁻¹
- Kd [4]: 3 to 17 µM
- koff [4]: 33 to 102 s⁻¹
- Kd [5]: 7 ± 1 µM
- sugar binding (NPG displacement) ([5]; PL, cross-linked in the presence of Cu^2+, 400 μM NPG): no sugar binding
- kobs (NPG binding rate measured directly, independent of NPG concentration) ([5]; PL, reducing conditions (TCEP), no Nb9065): 2.2 ± 0.4 s⁻¹ and 2 s⁻¹
- koff ([5]; read-out: koff (displacement rate)): 24 ± 3 s⁻¹
